Test results taken from ChEMBL document CHEMBL4052588, “Design of a Biased Potent Small Molecule Inhibitor of the Bromodomain and PHD Finger-Containing (BRPF) Proteins Suitable for Cellular and in Vivo Studies” (J Med Chem, 2017).
Each block holds one compound with its values, some of them ahead of it.

Key:
NCI-H1437 = assay: Growth inhibition of human NCI-H1437 cells after 72 hrs; format: functional; settings: NCI-H1437, 72 h
IM-9 = assay: Growth inhibition of human IM9 cells after 72 hrs; format: functional; settings: IM-9, 72 h
[1] = Apparent permeability from basolateral to apical side in human Caco2 cells at 10 uM after 2 hrs by LC-MS/MS analysis; format: ADME, cell-based; settings: Caco-2
[2] = Growth inhibition of human Panc 02.03 cells after 72 hrs; format: functional; settings: Panc 02.03, 72 h
[3] = Fraction unbound in mouse plasma; format: ADME, cell-free
NUGC-4 = assay: Growth inhibition of human NUGC4 cells after 72 hrs; format: functional; settings: NUGC-4, 72 h
[4] = Oral bioavailability in CD-1 mouse at 3 mg/kg; format: ADME, organism-based; settings: in vivo
Method in brief: (§1)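 Female CD-1 mice (n = 3), single dosing: intravenous 1.0 mg/kg, or oral 3.0 mg/kg given as a suspension. Blood levels were followed over time to derive clearance, volume of distribution, elimination half-life, Cmax, Tmax, AUC0−∞, oral bioavailability and fraction absorbed.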

NOMO-1 = assay: Growth inhibition of human NOMO1 cells after 72 hrs; format: functional; settings: NOMO-1, 72 h
[5] = Clearance in CD-1 mouse blood at 1 mg/kg, iv administered as bolus; format: ADME, organism-based; settings: whole blood; method in brief: as §1
COLO 205 = assay: Growth inhibition of human COLO205 cells after 72 hrs; format: functional; settings: COLO 205, 72 h
[6] = molecular target: T1, Bromodomain and PHD finger-containing protein 3 (Homo sapiens, UniProt Q9ULD4); assay: Inhibition of human His tagged BRPF3 incubated for 30 mins followed by addition of biotinylated peptide and further incubation for 30 mins measured by AlphaScreen assay
T1 sequence (Q9ULD4 whole entry): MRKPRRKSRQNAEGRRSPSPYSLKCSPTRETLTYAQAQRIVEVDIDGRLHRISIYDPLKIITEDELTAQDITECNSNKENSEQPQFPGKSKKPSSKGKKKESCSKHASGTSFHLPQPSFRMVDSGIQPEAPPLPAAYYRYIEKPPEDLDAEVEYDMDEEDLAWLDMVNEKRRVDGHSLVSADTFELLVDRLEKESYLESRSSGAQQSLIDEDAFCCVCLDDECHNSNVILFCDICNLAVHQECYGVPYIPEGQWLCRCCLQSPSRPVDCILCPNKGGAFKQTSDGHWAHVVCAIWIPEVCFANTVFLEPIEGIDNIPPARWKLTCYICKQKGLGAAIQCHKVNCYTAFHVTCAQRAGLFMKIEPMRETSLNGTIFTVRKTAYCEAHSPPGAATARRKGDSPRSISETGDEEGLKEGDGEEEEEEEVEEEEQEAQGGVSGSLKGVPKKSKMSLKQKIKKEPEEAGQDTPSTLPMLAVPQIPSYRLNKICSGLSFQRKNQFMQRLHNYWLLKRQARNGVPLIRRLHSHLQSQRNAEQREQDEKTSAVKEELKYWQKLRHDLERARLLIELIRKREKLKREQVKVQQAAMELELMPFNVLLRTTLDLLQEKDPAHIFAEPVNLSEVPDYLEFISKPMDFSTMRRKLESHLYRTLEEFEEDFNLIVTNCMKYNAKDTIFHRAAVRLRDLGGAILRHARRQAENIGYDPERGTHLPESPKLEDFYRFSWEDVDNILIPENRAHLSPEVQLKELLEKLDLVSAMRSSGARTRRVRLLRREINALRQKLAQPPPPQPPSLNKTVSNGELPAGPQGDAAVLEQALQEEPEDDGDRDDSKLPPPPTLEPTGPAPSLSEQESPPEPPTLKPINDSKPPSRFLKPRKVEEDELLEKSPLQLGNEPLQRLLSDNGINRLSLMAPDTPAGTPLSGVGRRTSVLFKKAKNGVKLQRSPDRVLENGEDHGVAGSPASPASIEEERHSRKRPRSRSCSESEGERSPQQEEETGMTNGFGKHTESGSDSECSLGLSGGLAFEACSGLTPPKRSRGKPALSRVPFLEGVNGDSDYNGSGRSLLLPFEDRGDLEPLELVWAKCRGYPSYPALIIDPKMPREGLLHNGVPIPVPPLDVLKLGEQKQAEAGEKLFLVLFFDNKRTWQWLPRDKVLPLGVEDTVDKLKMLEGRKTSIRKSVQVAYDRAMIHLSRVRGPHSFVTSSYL
Method in brief: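 AlphaScreen biochemical readout of bromodomain inhibition, giving an IC50. Compound series were made by serial dilution of a 100 mM DMSO stock. […] Differences under 2-fold are treated as not significant.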

SNU-5 = assay: Growth inhibition of human SNU5 cells after 72 hrs; format: functional; settings: SNU-5, 72 h
[7] = Growth inhibition of human QGP1 cells after 72 hrs; format: functional; settings: QGP-1, 72 h
LS180 = assay: Growth inhibition of human LS180 cells after 72 hrs; format: functional; settings: LS180, 72 h
Hs 766 = assay: Growth inhibition of human Hs766T cells after 72 hrs; format: functional; settings: Hs 766, 72 h
[8] = Tmax in CD-1 mouse blood at 3 mg/kg, po; format: ADME, organism-based; settings: whole blood; method in brief: as §1
HuP-T4 = assay: Growth inhibition of human HUPT4 cells after 72 hrs; format: functional; settings: HuP-T4, 72 h
[9] = Cmax in CD-1 mouse blood at 3 mg/kg, po; format: ADME, organism-based; set-up: dose 3 mg/kg, route oral; settings: whole blood; method in brief: as §1
CWR22R = assay: Growth inhibition of human 22Rv1 cells after 72 hrs; format: functional; settings: 22Rv1, 72 h
SW48 = assay: Growth inhibition of human SW48 cells after 72 hrs; format: functional; settings: SW48, 72 h
SW948 = assay: Growth inhibition of human SW948 cells after 72 hrs; format: functional; settings: SW948, 72 h
[10] = molecular target: Bromodomain adjacent to zinc finger domain protein 2A (Homo sapiens, UniProt Q9UIF9); assay: Inhibition of human BAZ2A expressed in Escherichia coli BL21 after 1 hr by BROMOscan assay
[11] = molecular target: Transcription initiation factor TFIID subunit 1, TAF1 (Homo sapiens) (UniProt P21675); assay: Inhibition of human His tagged TAF1 incubated for 30 mins followed by addition of biotinylated peptide and further incubation for 30 mins measured by AlphaScreen assay
[12] = molecular target: Histone acetyltransferase KAT2B (Homo sapiens, UniProt Q92831); assay: Inhibition of human PCAF expressed in Escherichia coli BL21 after 1 hr by BROMOscan assay
Chain of Histone acetyltransferase KAT2B (Q92831 whole entry): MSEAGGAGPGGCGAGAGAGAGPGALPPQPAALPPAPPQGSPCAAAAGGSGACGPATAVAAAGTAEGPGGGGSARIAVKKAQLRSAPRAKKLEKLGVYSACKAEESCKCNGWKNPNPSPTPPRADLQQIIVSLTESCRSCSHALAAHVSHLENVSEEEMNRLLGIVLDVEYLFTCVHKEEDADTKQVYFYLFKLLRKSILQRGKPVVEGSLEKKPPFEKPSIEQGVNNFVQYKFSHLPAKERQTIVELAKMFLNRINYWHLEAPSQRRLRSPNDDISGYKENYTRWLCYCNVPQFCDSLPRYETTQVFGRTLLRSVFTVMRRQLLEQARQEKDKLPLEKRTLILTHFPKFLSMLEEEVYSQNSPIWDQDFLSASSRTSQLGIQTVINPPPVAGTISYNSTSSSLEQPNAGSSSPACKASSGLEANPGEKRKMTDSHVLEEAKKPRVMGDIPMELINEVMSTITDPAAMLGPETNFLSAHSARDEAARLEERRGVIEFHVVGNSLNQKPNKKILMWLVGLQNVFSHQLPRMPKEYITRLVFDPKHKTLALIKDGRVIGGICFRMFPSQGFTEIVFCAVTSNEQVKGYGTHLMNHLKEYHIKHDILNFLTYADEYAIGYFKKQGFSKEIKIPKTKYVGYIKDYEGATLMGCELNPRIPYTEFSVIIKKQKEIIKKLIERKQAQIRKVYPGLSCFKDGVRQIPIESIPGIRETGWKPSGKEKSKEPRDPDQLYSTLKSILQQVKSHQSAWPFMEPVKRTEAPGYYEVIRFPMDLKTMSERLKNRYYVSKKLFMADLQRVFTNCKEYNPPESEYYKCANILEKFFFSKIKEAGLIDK

Chain of Bromodomain adjacent to zinc finger domain protein 2A (Q9UIF9 whole entry, the tested form may be a part): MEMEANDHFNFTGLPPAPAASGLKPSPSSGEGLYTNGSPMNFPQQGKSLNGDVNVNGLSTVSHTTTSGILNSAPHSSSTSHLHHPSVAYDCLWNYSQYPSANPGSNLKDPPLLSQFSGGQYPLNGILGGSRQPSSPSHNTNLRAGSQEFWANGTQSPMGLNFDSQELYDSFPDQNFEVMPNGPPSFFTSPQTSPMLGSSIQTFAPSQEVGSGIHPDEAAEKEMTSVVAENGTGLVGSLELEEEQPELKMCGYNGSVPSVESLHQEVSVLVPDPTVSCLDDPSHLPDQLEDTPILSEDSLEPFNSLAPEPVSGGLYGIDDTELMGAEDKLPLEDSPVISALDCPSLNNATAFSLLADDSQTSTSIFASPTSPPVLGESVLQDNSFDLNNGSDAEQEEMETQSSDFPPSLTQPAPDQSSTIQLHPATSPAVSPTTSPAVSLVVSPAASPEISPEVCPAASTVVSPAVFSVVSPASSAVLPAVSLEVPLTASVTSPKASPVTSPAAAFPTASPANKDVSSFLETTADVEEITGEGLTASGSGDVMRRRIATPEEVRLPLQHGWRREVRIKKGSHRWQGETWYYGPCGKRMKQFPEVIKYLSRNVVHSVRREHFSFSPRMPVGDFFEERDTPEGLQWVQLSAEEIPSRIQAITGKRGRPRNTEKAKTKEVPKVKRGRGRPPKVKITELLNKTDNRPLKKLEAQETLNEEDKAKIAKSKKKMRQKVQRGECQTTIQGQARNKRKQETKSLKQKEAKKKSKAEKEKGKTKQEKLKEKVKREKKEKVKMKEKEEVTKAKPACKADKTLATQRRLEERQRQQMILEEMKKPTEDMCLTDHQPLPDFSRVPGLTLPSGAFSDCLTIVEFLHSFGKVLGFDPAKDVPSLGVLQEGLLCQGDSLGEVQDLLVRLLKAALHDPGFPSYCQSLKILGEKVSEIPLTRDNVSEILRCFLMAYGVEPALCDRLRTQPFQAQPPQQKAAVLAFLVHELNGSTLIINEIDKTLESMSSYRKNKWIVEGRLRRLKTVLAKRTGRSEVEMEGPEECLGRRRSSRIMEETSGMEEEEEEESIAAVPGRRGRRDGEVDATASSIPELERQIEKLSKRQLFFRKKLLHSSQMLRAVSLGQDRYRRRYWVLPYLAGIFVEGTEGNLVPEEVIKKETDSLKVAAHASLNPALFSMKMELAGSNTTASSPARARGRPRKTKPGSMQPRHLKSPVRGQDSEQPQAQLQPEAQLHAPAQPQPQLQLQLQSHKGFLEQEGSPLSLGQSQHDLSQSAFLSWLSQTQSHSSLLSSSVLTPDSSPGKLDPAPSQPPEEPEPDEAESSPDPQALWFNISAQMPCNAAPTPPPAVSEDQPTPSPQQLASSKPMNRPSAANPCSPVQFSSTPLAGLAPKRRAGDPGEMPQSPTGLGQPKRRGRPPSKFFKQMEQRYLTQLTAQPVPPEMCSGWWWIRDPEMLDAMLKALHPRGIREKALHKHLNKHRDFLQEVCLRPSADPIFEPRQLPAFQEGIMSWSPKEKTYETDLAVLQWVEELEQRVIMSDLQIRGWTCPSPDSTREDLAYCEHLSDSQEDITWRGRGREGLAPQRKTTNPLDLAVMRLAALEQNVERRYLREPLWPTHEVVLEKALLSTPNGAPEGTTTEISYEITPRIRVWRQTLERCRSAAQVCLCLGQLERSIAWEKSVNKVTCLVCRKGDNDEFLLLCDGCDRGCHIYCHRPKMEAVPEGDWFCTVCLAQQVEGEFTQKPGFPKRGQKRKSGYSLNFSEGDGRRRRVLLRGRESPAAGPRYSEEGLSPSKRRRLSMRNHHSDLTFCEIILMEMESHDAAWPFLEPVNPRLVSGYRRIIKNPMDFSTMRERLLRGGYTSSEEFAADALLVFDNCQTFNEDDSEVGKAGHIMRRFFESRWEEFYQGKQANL
Chain of Transcription initiation factor TFIID subunit 1, TAF1 (Homo sapiens) (P21675 whole entry, looked up): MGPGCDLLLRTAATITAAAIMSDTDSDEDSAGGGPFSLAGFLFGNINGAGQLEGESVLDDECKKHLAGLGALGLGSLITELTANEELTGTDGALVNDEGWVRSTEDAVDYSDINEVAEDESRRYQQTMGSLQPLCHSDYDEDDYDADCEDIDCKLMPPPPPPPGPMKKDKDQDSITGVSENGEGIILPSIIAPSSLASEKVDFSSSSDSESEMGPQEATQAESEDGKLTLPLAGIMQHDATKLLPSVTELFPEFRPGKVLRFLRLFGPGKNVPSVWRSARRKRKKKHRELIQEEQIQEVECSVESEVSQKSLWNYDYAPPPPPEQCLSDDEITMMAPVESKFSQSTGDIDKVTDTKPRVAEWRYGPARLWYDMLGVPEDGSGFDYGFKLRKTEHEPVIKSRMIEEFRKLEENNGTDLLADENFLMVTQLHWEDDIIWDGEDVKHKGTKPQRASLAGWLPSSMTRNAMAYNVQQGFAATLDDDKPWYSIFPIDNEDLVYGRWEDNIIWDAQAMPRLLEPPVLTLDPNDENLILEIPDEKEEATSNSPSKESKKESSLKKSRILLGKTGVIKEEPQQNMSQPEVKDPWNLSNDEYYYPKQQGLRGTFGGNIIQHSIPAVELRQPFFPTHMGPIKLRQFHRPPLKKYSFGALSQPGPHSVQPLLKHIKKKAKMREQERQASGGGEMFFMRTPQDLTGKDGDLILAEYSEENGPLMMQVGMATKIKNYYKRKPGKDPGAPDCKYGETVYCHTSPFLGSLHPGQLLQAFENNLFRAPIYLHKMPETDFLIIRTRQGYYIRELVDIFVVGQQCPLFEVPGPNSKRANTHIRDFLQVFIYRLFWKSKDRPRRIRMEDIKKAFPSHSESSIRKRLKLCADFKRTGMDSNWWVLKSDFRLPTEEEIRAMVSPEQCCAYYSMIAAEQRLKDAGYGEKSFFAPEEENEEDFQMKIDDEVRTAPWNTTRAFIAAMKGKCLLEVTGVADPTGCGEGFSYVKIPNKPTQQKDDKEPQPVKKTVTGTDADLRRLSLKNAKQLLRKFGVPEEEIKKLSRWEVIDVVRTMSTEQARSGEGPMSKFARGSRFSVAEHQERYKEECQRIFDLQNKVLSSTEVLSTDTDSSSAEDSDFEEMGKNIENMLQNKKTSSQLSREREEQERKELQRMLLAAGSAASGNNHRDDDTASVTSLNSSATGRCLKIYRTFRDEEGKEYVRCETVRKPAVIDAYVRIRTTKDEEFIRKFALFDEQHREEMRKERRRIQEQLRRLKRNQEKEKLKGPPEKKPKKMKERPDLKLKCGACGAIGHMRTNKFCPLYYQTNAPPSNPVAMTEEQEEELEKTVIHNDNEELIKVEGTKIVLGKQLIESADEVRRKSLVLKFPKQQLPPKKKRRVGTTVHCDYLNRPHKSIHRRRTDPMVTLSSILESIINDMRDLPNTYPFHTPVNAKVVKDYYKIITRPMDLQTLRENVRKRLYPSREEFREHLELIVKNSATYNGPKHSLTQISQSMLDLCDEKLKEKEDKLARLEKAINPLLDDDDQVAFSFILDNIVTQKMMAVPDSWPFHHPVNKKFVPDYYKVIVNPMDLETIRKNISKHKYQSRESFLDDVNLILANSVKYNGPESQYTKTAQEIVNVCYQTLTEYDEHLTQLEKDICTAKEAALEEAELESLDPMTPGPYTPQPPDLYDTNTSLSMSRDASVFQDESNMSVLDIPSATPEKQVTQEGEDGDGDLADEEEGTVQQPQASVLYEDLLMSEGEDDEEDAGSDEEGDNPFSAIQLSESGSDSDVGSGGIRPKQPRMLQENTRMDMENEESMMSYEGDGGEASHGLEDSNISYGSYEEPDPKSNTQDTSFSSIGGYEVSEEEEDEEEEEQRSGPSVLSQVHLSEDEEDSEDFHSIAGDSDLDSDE

- GI50 (NCI-H1437): 1 to 10 µM
- Papp B→A at 2 h, 10 µM [1]: 500 nm/s
- fraction unbound [3]: 0.03
- bioavailability [4]: 49%
- clearance [5]: 0.24 L/h/kg
- GI50 (COLO 205): 1 to 10 µM
- IC50 [6]: 2 µM
- GI50 (SNU-5): 1 to 10 µM
- Tmax [8]: 1 h
- Cmax [9]: 4 µM
- GI50 (SW48): 1 to 10 µM
- GI50 (SW948): 1 to 10 µM
Structure (SMILES): Cc1cc2cc(NS(=O)(=O)c3ccc(C#N)cc3)ccc2n(C)c1=O
- GI50 (IM-9): 1 to 10 µM
- GI50 [2]: 1 to 10 µM
- GI50 (NUGC-4): 1 to 10 µM
- GI50 (NOMO-1): 4.6 µM
- GI50 [7]: 1 to 10 µM
- GI50 (LS180): 1 to 10 µM
- GI50 (Hs 766): 1 to 10 µM
- GI50 (HuP-T4): 1 to 10 µM
- GI50 (CWR22R): 1 to 10 µM

- IC50 [10]: > 100 µM
- IC50 [11]: > 20 µM
- IC50 [12]: > 100 µM
Structure (SMILES): CCc1cc2cc(NS(=O)(=O)c3ccc(C#N)cc3)ccc2n(CC)c1=O
